Source: PMC6207247 (Clinical Pharmacology : Advances and Applications, 2018)
“Also recorded” adds a separate entry of the source.

Legend:
thrombin generation = experiment: Ex vivo thrombin generation; assay type: in vivo, human; conditions: after apixaban administration, greatest change
Method in brief: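 For thrombin generation, the same dosing design applied, with platelet-poor plasma (double centrifugation, 2,500 g, 4°C) sampled 3, 6, 12 and 24 h postdose. Thrombin over time came from cleavage of a slow-reacting fluorogenic substrate against a paired calibration sample. Lag time, time to peak, peak thrombin and endogenous thrombin potential were derived from the curve and summarised as % change from baseline by group, dose and time.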

clotting time (INR) = experiment: International normalized ratio; assay type: in vivo, human; conditions: 50 mg dose, Japanese and Caucasian
[1] = patients with atrial fibrillation, population PK; cited from earlier work
[2] = test system: clotting times and thrombin generation; experiment: Time course of pharmacodynamic measures; assay type: in vivo, human
clotting time (mPT) = experiment: Modified prothrombin time; assay type: in vivo, human; conditions: 50 mg single dose, Japanese and Caucasian
clotting time (aPTT) = experiment: Activated partial thromboplastin time; assay type: in vivo, human; conditions: 50 mg dose
[3] = Single-dose pharmacokinetics of apixaban in plasma and urine; assay type: in vivo, human; conditions: for dose proportionality of exposure: Japanese and Caucasian; for CL renal / half-life: male, human, oral; for CL renal: plasma and urine, renal clearance; for half-life: plasma
[4] = Safety and tolerability assessment; assay type: in vivo, human; conditions: for bleeding time: same subject
Method in brief: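 Subjects stayed in clinic ≥72 h per period and avoided alcohol, grapefruit, caffeine and fecal-occult-interfering foods up to Day 4. Safety was assessed by adverse-event review (MedDRA v8.1, by organ class, ethnic group and dose), vital signs, ECGs, physical exams, serum chemistry, liver function, blood counts, urinalysis, fecal occult blood and template-device bleeding time.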

- AUC values lower in Japanese than in Caucasian subjects ([3]; 50 mg dose): 20%–22%
- point estimates and 95% CIs for dose proportionality parameter b ([3]; Cmax and AUC, both Japanese and Caucasian subjects, 2.5–50 mg): < 1
- dose proportionality of exposure ([3]; across the 2.5–50 mg dose range): less than proportional to dose
- CL renal ([3]; Caucasian subjects, across doses): 13.3 mL/min
- CL renal ([3]; Japanese subjects, across doses): 18.3 mL/min
- half-life ([3]; mean T1/2 values across doses, Caucasian subjects, 2.5–50 mg): 8.9 to 16.1 h
- half-life ([3]; mean T1/2 values across doses, Japanese subjects, 2.5–50 mg): 6.1 to 8.5 h
- half-life ([3]; mean half-life, Caucasian subjects, across doses): ~13 h
- half-life ([3]; mean half-life, Japanese subjects, across doses): ~8 h
SMILES: COc1ccc(-n2nc(C(N)=O)c3c2C(=O)N(c2ccc(N4CCCCC4=O)cc2)CC3)cc1 [apixaban, 1-(4-methoxyphenyl)-7-oxo-6-(4-(2-oxopiperidin-1-yl)phenyl)-4,5,6,7-tetrahydro-1H-pyrazolo[3,4-c]pyridine-3-carboxamide]
- ETP, decrease from baseline (thrombin generation): 49%
- LAG, increase from baseline (up to) (thrombin generation): approximately 178%
- PEAK, decrease from baseline (thrombin generation): 86%
- TTP, increase from baseline (up to) (thrombin generation): ~142%
- INR, increase from baseline (clotting time (INR)): 50%–64%
- apixaban clearance lower in Japanese patients compared to the overall population [1]: 15%
- higher exposure corresponding to the lower clearance in Japanese patients [1]: 18%
- duration of pharmacodynamic effects ([2]; 25 and 50 mg dose panels): > 24 h
- time for which changes in TG parameters and mPT were evident ([2]; after apixaban administration): ≥ 12 h
- time until changes in pharmacodynamic measures were evident ([2]; after apixaban administration, Japanese and Caucasian): ≤ 30 min
- time to nearing baseline values of pharmacodynamic measures ([2]; doses ≤10 mg): 12 to 24 h
- time of peak values of pharmacodynamic measures ([2]; postdose): approximately 3 h
- mPT, mean maximum increase from baseline (clotting time (mPT)): 226%–229%
- aPTT, mean maximum increase from baseline (clotting time (aPTT)): ~ 25%
- dose proportionality of exposure ([3]; 2.5–10 mg dose range): increased the dose proportionally up to 10 mg; also recorded: increased in proportion to dose
- headache, number of subjects ([4]; Caucasian subjects who received apixaban): five
- subjects reporting AEs ([4]; Caucasian subjects who received apixaban (11)): 91.7%
- subjects reporting AEs ([4]; Japanese subjects who received apixaban (five)): 41.7%
- intensity of reported AEs ([4]; all reported AEs): mild or moderate
- safety and tolerability ([4]; ascending single oral doses 2.5–50 mg, Japanese and Caucasian healthy subjects): safe and well tolerated
- changes in vital signs or ECGs ([4]; either group): no clinically relevant changes
- bleeding time ([4]; 3.5 h after the 50 mg dose): 30 min
- bleeding time ([4]; by 12 h after the 50 mg dose): 9 min
- total number of AEs reported ([4]; subjects who received apixaban (12 Japanese, 12 Caucasian)): 32
- serious AEs or discontinuations due to AEs ([4]; whole study): no serious AEs or discontinuations due to AEs
